# Legend:
# [1] = molecular target: T1, Tyrosyl-DNA phosphodiesterase 1 (Homo sapiens, UniProt Q9NUW8)
# [2] = Cytotoxicity against human MCF7 cells expressing Tdp1 assessed as reduction in cell viability measured after 72 hrs by MTT assay; format: toxicity, cell-based; settings: for Activity: mcf7, 72 h
# Procedure, shortened: (§1)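 MCF-7 mammary adenocarcinoma cells, about 2000 per well, were pre-incubated for 24 h at 37 °C in IMDM (5% CO₂). They were then exposed to the coumarins over a dose series up to 100 μM. After 72 h, live cells were quantified by colorimetric MTT test. CC50 was read from the dose-response curve.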
# [3] = Cytotoxicity against human RPMI8226 cells expressing low levels of Tdp1 assessed as reduction in cell viability up to 100 uM measured after 72 hrs by MTT assay; format: toxicity, cell-based; settings: rpmi-8226, 72 h
# Procedure, shortened: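 RPMI 8226 human myeloma cells were seeded at about 2000 per well and treated with the coumarins. They were incubated at 37 °C in RPMI 1640 medium (5% CO₂). Viability was measured by MTT.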
# [4] = molecular target: T1, Tyrosyl-DNA phosphodiesterase 1; assay: Reversal of Tdp1-mediated drug resistance in human MCF7 cells assessed as camptothecin CC50 at 5 uM measured after 72 hrs by MTT assay (reference value: 1430 +/- 430 nM); format: cell-based
# Procedure, shortened: (§2)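 MCF-7 cells, about 2000 per well, were pre-incubated for 24 h at 37 °C in IMDM (5% CO₂). They were then given graded camptothecin concentrations together with a fixed 5 μM coumarin. After 72 h, viable cells were measured by MTT. Camptothecin CC50 was estimated with and without the coumarin.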
# [5] = molecular target: T1, Tyrosyl-DNA phosphodiesterase 1; assay: Reversal of Tdp1-mediated drug resistance in human MCF7 cells assessed as fold reduction in camptothecin CC50 at 5 uM measured after 72 hrs by MTT assay relative to camptothecin alone; format: cell-based
# Procedure, shortened: as §2
# [6] = Cytotoxicity against human MCF7 cells expressing Tdp1 assessed as reduction in cell viability up to 100 uM measured after 72 hrs by MTT assay; format: toxicity, cell-based; settings: mcf7, 72 h
# Procedure, shortened: as §1
# T1 sequence (Q9NUW8 whole entry): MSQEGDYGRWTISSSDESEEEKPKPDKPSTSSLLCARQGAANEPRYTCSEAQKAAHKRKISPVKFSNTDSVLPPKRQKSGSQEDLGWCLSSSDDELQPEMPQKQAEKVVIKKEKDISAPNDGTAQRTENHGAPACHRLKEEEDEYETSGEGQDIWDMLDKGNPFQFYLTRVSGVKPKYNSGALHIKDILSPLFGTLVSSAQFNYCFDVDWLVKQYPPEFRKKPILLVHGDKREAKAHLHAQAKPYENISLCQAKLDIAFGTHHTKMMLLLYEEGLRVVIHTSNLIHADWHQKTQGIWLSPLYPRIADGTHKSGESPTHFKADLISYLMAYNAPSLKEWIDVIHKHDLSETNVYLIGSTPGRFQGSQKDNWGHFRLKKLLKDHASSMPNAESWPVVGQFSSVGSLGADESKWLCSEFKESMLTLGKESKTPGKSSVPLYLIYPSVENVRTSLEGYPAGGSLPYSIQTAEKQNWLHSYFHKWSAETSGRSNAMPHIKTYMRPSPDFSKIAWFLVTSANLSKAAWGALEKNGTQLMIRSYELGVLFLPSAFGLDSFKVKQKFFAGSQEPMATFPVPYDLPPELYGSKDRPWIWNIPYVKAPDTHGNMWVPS
Compound,IC50 [1] [nM],Activity [2],Activity [3],CC50 [4] [nM],CC50 at 72 h ([2]; MCF7 cells expressing Tdp1) [nM],fold change (FC) [5],Activity [6]
COc1cc(COc2ccc3c(C)cc(=O)oc3c2)cc(OC)c1OC,> 10000,,,,,,
Cc1cc(=O)oc2cc(OCC3=CC[C@H]4C[C@@H]3C4(C)C)ccc12,1560,Toxic,Non-Toxic,340,,,
CC1(C)[C@@H]2CC=C(COc3ccc4c5c(c(=O)oc4c3)CCC5)[C@H]1C2,675,,Non-Toxic,180,> 100000,8,
COc1cc(COc2ccc3c4c(c(=O)oc3c2)CCC4)cc(OC)c1OC,> 10000,,,,,,
COc1cccc(COc2ccc3c4c(c(=O)oc3c2)CCCC4)c1,4930,,,,,,
CC1(C)[C@H]2CC=C(CCOc3ccc4c5c(c(=O)oc4c3)CCC5)[C@@H]1C2,1090,Dose-dependent effect,,,,,
CC1(C)[C@H]2CC=C(CCOc3ccc4c5c(c(=O)oc4c3)CCCC5)[C@@H]1C2,1450,Dose-dependent effect,,2300,,,
COc1cccc(COc2ccc3c(C)cc(=O)oc3c2)c1,> 10000,,,,,,
CC1(C)[C@H]2CC=C(COc3ccc4c5c(c(=O)oc4c3)CCCC5)[C@@H]1C2,1230,,,,,,Non-Toxic
Cc1cc(=O)oc2cc(OCC3=CC[C@@H]4C[C@H]3C4(C)C)ccc12,4310,Toxic,Non-Toxic,320,,,
CC1(C)[C@H]2CC=C(COc3ccc4c5c(c(=O)oc4c3)CCC5)[C@@H]1C2,1370,,,330,,,Non-Toxic
CC1(C)[C@@H]2CC=C(COc3ccc4c5c(c(=O)oc4c3)CCCC5)[C@H]1C2,1200,,Non-Toxic,410,,,Non-Toxic
COc1cc(COc2ccc3c4c(c(=O)oc3c2)CCCC4)cc(OC)c1OC,> 10000,,,,,,

# Source: ChEMBL document CHEMBL3860076, “New inhibitors of tyrosyl-DNA phosphodiesterase I (Tdp 1) combining 7-hydroxycoumarin and monoterpenoid moieties” (Bioorg Med Chem, 2016)
